Columns and labels:
A549 = assay: Cytotoxic activity against A 549 human lung tumor cell line, using sulforhodamine B (SRB) assay.; type: functional, cell-based
Summary of the method: (§1)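 In vitro sulforhodamine B (SRB) staining assay on human tumor cell lines. Values are reported as IC50 for cytotoxicity.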

SK-OV-3 = assay: Cytotoxic activity against SKOV-3 human ovarian tumor cell line, using sulforhodamine B (SRB) assay.; type: functional, cell-based; summary of the method: as §1
[1] = target: T1, DNA topoisomerase 1 (Homo sapiens) (UniProt P11387); assay: Inhibitory activity against Topoisomerase I in supercoiled DNA unwinding assay method; Weak activity
T1 sequence (whole entry): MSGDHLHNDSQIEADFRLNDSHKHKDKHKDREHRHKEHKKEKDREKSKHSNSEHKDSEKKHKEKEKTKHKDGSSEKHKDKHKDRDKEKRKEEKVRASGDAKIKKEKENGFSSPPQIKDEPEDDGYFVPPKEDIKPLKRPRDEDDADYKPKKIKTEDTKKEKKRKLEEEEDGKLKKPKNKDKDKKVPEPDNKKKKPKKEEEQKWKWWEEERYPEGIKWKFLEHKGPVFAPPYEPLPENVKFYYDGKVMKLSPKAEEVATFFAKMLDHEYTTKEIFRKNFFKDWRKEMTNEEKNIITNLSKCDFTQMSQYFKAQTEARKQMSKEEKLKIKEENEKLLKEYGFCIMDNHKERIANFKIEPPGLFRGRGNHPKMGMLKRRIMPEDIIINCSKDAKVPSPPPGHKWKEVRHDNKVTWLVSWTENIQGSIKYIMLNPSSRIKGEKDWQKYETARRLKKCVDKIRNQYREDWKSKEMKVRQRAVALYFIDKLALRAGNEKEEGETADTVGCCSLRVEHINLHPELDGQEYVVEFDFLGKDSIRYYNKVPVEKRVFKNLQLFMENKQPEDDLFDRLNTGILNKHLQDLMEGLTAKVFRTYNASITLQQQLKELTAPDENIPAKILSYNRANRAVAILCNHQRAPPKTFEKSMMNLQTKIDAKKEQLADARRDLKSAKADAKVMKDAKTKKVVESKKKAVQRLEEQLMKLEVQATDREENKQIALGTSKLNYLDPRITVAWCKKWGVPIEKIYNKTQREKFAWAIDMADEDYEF

HCT-15 = assay: Cytotoxic activity against HCT 15 human colon tumor cell line, using sulforhodamine B (SRB) assay.; type: functional, cell-based; summary of the method: as §1
SK-MEL-2 = assay: Cytotoxic activity against SK-MEL-2 human melanoma cell line, using sulforhodamine B (SRB) assay.; type: functional, cell-based; summary of the method: as §1
OCI-AML2 [2] = assay: Cytotoxic activity against DX-100: doxorubicin (100 ng/mL) resistant AML-2 cell line was determined; type: functional
OCI-AML2 [3] = assay: Cytotoxic activity against D100 daunorubicin (100 nM) resistant AML-2 cell line was determined; type: functional
OCI-AML2 [4] = assay: Cytotoxic activity against wild type AML-2 leukemia cell line was determined; type: functional
[5] = target: T1, DNA topoisomerase 1 (Homo sapiens); assay: Inhibitory activity against Topoisomerase I was determined by the supercoiled DNA unwinding assay method; Greater activity than Camptothecin

Row | Activity [1] | Activity [5] | Structure (SMILES) | IC50 (A549) [µM] | IC50 (SK-OV-3) [µM] | IC50 (HCT-15) [µM] | IC50 (SK-MEL-2) [µM] | Cytotoxicity (OCI-AML2 [2]) [µg/mL] | Cytotoxicity (OCI-AML2 [3]) [µg/mL] | Cytotoxicity (OCI-AML2 [4]) [µg/mL] | Activity (OCI-AML2 [3]) [µg/mL]
1 | Weak activity | – | c1ccc(CNc2nc(-c3ccccc3)cc3ccccc23)cc1 | 177 | 102 | 87.4 | 83 | – | – | – | –
2 | – | – | Cc1ccccc1-c1cc2ccccc2c(N)n1 | 3.14 | 1.81 | 1.92 | 2.11 | – | – | – | –
3 | Weak activity | – | CCN1CCN(c2nc(-c3ccccc3)cc3ccccc23)CC1 | 55.4 | 68.9 | 7.22 | 95.7 | – | – | – | –
4 | – | – | CCN1CCN(c2nc(-c3ccccc3C)cc3cc(C)ccc23)CC1 | 21 | 62 | 8.65 | 12.8 | – | – | – | –
5 | – | – | CCN1CCN(c2nc(-c3ccccc3)cc3cc(C)ccc23)CC1 | 18.2 | 41.8 | 2.42 | 11.9 | – | – | – | –
6 | – | – | CN1CCCN(c2nc(-c3ccc(Br)cc3)cc3ccccc23)CC1 | 6.04 | 3.85 | 5.26 | 4.12 | – | – | – | –
7 | Weak activity | – | Cc1ccccc1-c1cc2ccccc2c(N[C@H]2CC[C@H](N)CC2)n1 | 10.2 | 9.17 | 7.65 | 6.45 | – | – | – | –
8 | – | – | COc1cccc2c1C(=O)c1c(O)c3c(c(O)c1C2=O)C[C@@](O)(C(=O)CO)C[C@@H]3O[C@H]1C[C@H](N)[C@H](O)[C@H](C)O1 [DOXORUBICIN] | – | 1.17 | 1.67 | 4.78 | 3.2 | 1.93 | 0.01 | –
9 | – | Greater activity than Camptothecin | Cc1ccc2c(NCCN)nc(-c3ccccc3)cc2c1 | > 300 | > 300 | > 300 | > 300 | – | – | – | –
10 | – | – | Cc1ccc2c(NCc3ccccc3)nc(-c3ccccc3)cc2c1 | 122 | 156 | 64.2 | 94.4 | – | – | – | –
11 | Weak activity | – | CN1CCCN(c2nc(-c3cccc4ccccc34)cc3ccccc23)CC1 | 0.52 | 3.64 | 1.93 | 1.98 | – | – | – | –
12 | Weak activity | – | CC(=O)N[C@H]1CC[C@H](Nc2nc(-c3ccccc3)cc3ccccc23)CC1 | 145 | 186 | 253 | 183 | – | – | – | –
13 | Weak activity | – | CCN1CCN(c2nc(-c3ccc(C)cc3)cc3cc(C)ccc23)CC1 | 26.9 | 63.4 | 8.07 | 14.4 | – | – | – | –
14 | – | – | CN1CCCN(c2nc(-c3ccc(Cl)cc3)cc3ccccc23)CC1 | 11.8 | 20 | 9.78 | 8.55 | – | – | – | –
15 | – | – | Cc1ccc2c(N)nc(-c3ccccc3C)cc2c1.Cl | 0.17 | 0.21 | 0.17 | 0.14 | 0.0056 | – | 0.0078 | 0.0027
16 | Weak activity | – | Cc1cccc(-c2cc3ccccc3c(NCc3ccccc3)n2)c1 | 103 | 168 | 108 | 85 | – | – | – | –
17 | Weak activity | – | Cc1ccc2c(NCCN)nc(-c3ccccc3Cl)cc2c1 | > 300 | > 300 | > 300 | > 300 | – | – | – | –
18 | – | – | CN1CCN(c2nc(-c3ccccc3)cc3ccccc23)CC1 | 13.6 | 13.7 | 13.9 | 14.5 | – | – | – | –
19 | – | – | Cc1ccc2c(N3CCCN(C)CC3)nc(-c3ccccc3C)cc2c1 | 0.44 | 0.7 | 1.2 | 0.99 | – | – | – | –
20 | – | – | Cc1ccc(-c2cc3ccccc3c(NCc3ccccc3)n2)cc1 | 168 | 193 | 171 | 133 | – | – | – | –
21 | – | – | COc1cccc2c1C(=O)c1c(O)c3c(c(O)c1C2=O)C[C@@](O)(C(C)=O)C[C@@H]3O[C@H]1C[C@H](N)[C@H](O)[C@H](C)O1 [DAUNORUBICIN] | – | – | – | – | 0.43 | 0.52 | 0.001 | –
22 | – | – | N[C@H]1CC[C@H](Nc2nc(-c3ccccc3)cc3ccccc23)CC1 | 7.95 | 4.36 | 7.24 | 7.7 | – | – | – | –
23 | Weak activity | – | Cc1ccc2c(NCCN)nc(-c3ccccc3C)cc2c1 | > 300 | > 300 | > 300 | > 300 | – | – | – | –
24 | – | Greater activity than Camptothecin | Cc1ccc(-c2cc3cc(C)ccc3c(NCCN)n2)cc1 | > 300 | > 300 | > 300 | > 300 | – | – | – | –
25 | – | Greater activity than Camptothecin | CN1CCCN(c2nc(-c3ccccc3)cc3ccccc23)CC1 | 10.8 | 17 | 11.1 | 8.38 | – | – | – | –
26 | – | – | Cc1ccc(-c2cc3ccccc3c(N3CCCN(C)CC3)n2)cc1 | 1.22 | 9.34 | 7.84 | 6.18 | – | – | – | –
27 | Weak activity | – | Cc1cccc(-c2cc3ccccc3c(N3CCCN(C)CC3)n2)c1 | 8.57 | 8.22 | 9.2 | 8.85 | – | – | – | –
28 | Weak activity | – | Cc1cccc(-c2cc3cc(C)ccc3c(NCc3ccccc3)n2)c1 | 171 | 146 | 111 | 88.7 | – | – | – | –
29 | – | Greater activity than Camptothecin | CCN1CCN(c2nc(-c3ccccc3Cl)cc3cc(C)ccc23)CC1 | 13.4 | 195 | 5.58 | 5.58 | – | – | – | –
30 | – | – | Nc1nc(-c2ccccc2)cc2ccccc12 | 2.73 | 2.03 | 1.87 | 1.48 | – | – | – | –
